Data taken from ChEMBL document CHEMBL1122917, “Vinblastin-23-oyl amino acid derivatives: chemistry, physicochemical data, toxicity, and antitumor activities against P388 and L1210 leukemias” (J Med Chem, 1985).

Tests used:
Format in all cases: functional
Mus musculus [1] = assay: Number of survivors of DBA2 mice on 60th day after inoculation with L1210 leukemia cell line intraperitoneally at a dose of 70 mg/kg/day; 0/10; settings: route intraperitoneal
Mus musculus [2] = assay: Number of survivors of DBA2 mice on 60th day after inoculation with L1210 leukemia cell line intraperitoneally at a dose of 75 mg/kg/day; 0/10; settings: route intraperitoneal
Mus musculus [3] = assay: Percent increase in life span of DBA2 mice after inoculation with L1210 leukemia intravenously at a dose of 55 mg/lg per day
Mus musculus [4] = assay: Percent increase in life span of DBA2 mice after inoculation with L1210 leukemia intravenously at a dose of 60 mg/kg per day; settings: route intravenous
How it was run: (§1)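 Female DBA2 mice inoculated iv on day 0 with 10^4 L1210 cells; drugs given iv as sulfate salts in physiological saline, mostly once on day 1. %ILS from all deaths and survivors as (T/C × 100) − 100; survivors scored on days 30 and 60.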

Mus musculus [5] = assay: Percent increase in life span of DBA2 mice after inoculation with L1210 leukemia intravenously at a dose of 65 mg/kg per day; settings: route intravenous; how it was run: as §1
Mus musculus [6] = assay: Percent increase in life span of DBA2 mice after inoculation with L1210 leukemia intravenously at a dose of 70 mg/kg per day; settings: route intravenous; how it was run: as §1
Mus musculus [7] = assay: Percent increase in life span of DBA2 mice after inoculation with L1210 leukemia intravenously at a dose of 75 mg/kg per day; settings: route intravenous
Mus musculus [8] = assay: Number of survivors on 60th day at dose 55 mg/kg/day in 10 mice implanted with P388 leukemia cell line
Mus musculus [9] = assay: Number of survivors on 60th day at dose 60 mg/kg/day in 10 mice implanted with P388 leukemia cell line
How it was run: (§2)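 Female DBA2 mice inoculated iv on day 0 with 10^4 P388 cells; single iv treatment on day 1 with drug as sulfate salt in physiological saline. Survival followed; %ILS from all deaths and survivors as (T/C × 100) − 100, maximal MST 30 days; survivors counted on days 30 and 60. Most experiments confirmed three times.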

Mus musculus [10] = assay: Percent increase in life span at dose 75 mg/kg/day in 10 mice implanted with P388 leukemia cell line
Mus musculus [11] = assay: Number of survivors of DBA2 mice on 30th day after inoculation with L1210 leukemia cell line intravenously at a dose of 55 mg/kg/day; 0/10; settings: route intravenous
Mus musculus [12] = assay: Number of survivors of DBA2 mice on 30th day after inoculation with L1210 leukemia cell line intravenously at a dose of 60 mg/kg/day; 0/10; settings: route intravenous
Mus musculus [13] = assay: Number of survivors of DBA2 mice on 30th day after inoculation with L1210 leukemia cell line intravenously at a dose of 65 mg/kg/day; 0/10; settings: route intravenous
Mus musculus [14] = assay: Number of survivors of DBA2 mice on 30th day after inoculation with L1210 leukemia cell line intravenously at a dose of 70 mg/kg/day; 0/10; settings: route intravenous
Mus musculus [15] = assay: Number of survivors of DBA2 mice on 30th day after inoculation with L1210 leukemia cell line intravenously at a dose of 75 mg/kg/day; 0/10; settings: route intravenous
Mus musculus [16] = assay: Number of survivors on 60th day at dose 50 mg/kg/day in 10 mice implanted with P388 leukemia cell line
Mus musculus [17] = assay: Percent increase in life span at dose 80 mg/kg/day in 10 mice implanted with P388 leukemia cell line; how it was run: as §2
Mus musculus [18] = assay: Percent increase in life span at dose 55 mg/kg/day in 10 mice implanted with P388 leukemia cell line; how it was run: as §2
Mus musculus [19] = assay: Number of survivors on 60th day at dose 75 mg/kg/day in 10 mice implanted with P388 leukemia cell line
Mus musculus [20] = assay: Number of survivors on 60th day at dose 80 mg/kg/day in 10 mice implanted with P388 leukemia cell line
Mus musculus [21] = assay: Percent increase in life span at dose 60 mg/kg/day in 10 mice implanted with P388 leukemia cell line; how it was run: as §2
Mus musculus [22] = assay: Number of survivors on 30th day at dose 50 mg/kg/day in 10 mice implanted with P388 leukemia cell line
Mus musculus [23] = assay: Number of survivors on 30th day at dose 55 mg/kg/day in 10 mice implanted with P388 leukemia cell line
Mus musculus [24] = assay: Number of survivors on 30th day at dose 60 mg/kg/day in 10 mice implanted with P388 leukemia cell line
Mus musculus [25] = assay: Number of survivors of DBA2 mice on 60th day after inoculation with L1210 leukemia cell line intravenously at a dose of 55 mg/kg/day; 0/10; settings: route intravenous
Mus musculus [26] = assay: Number of survivors of DBA2 mice on 60th day after inoculation with L1210 leukemia cell line intravenously at a dose of 60 mg/kg/day; 0/10; settings: route intravenous
Mus musculus [27] = assay: Number of survivors of DBA2 mice on 60th day after inoculation with L1210 leukemia cell line intravenously at a dose of 65 mg/kg/day; 0/10; settings: route intravenous
Mus musculus [28] = assay: Number of survivors on 30th day at dose 75 mg/kg/day in 10 mice implanted with P388 leukemia cell line
Mus musculus [29] = assay: Number of survivors on 30th day at dose 80 mg/kg/day in 10 mice implanted with P388 leukemia cell line
Mus musculus [30] = assay: Percent increase in life span at dose 50 mg/kg/day in 10 mice implanted with P388 leukemia cell line; how it was run: as §2

Which results are given for `CCOC(=O)[C@H](Cc1ccccc1)NC(=O)[C@@]1(O)[C@H](O)[C@]2(CC)C=CCN3CC[C@@]4(c5cc([C@@]6(C(=O)OC)C[C@H]7C[N@](CCc8c6[nH]c6ccccc86)C[C@](O)(CC)C7)c(OC)cc5N(C)[C@@]14C)[C@@H]32`?
Survivors (Mus musculus [1]): 0; Survivors (Mus musculus [2]): 0; ILS (Mus musculus [3]): 0%; ILS at 60 mg/kg/day (Mus musculus [4]): 13.9%; ILS at 65 mg/kg/day (Mus musculus [5]): 3.5%; ILS at 70 mg/kg/day (Mus musculus [6]): 13%; ILS at 75 mg/kg/day (Mus musculus [7]): 25%; Survivors (Mus musculus [8]): 0; Survivors (Mus musculus [9]): 0; ILS at 75 mg/kg/day (Mus musculus [10]): 26.6%; Survivors (Mus musculus [11]): 0; Survivors (Mus musculus [12]): 0; Survivors (Mus musculus [13]): 0; Survivors (Mus musculus [14]): 0; Survivors (Mus musculus [15]): 0; Survivors (Mus musculus [16]): 1; ILS at 80 mg/kg/day (Mus musculus [17]): 41.7%; ILS at 55 mg/kg/day (Mus musculus [18]): 36.4%; Survivors (Mus musculus [19]): 0; Survivors (Mus musculus [20]): 0; ILS at 60 mg/kg/day (Mus musculus [21]): 13.3%; Survivors (Mus musculus [22]): 1; Survivors (Mus musculus [23]): 1; Survivors (Mus musculus [24]): 0; Survivors (Mus musculus [25]): 0; Survivors (Mus musculus [26]): 0; Survivors (Mus musculus [27]): 0; Survivors (Mus musculus [28]): 0; Survivors (Mus musculus [29]): 0; ILS at 50 mg/kg/day (Mus musculus [30]): 21.5%
